Measurements: ChEMBL document CHEMBL3608281, “Synthesis and biological evaluation of novel 3,9-substituted β-carboline derivatives as anticancer agents” (Bioorg Med Chem Lett, 2015)
Activity calls are given as the source filed them. The rule behind the calls is not given here.

How the values were obtained:
A498 = assay: Cytotoxicity against human A498 cells incubated for 48 hrs by MTT assay; format: functional, cell-based; settings: A498, 48 h
[1] = Cytotoxicity against human H460 cells incubated for 48 hrs by MTT assay; format: functional, cell-based; settings: NCI-H460, 48 h
Method in brief: (§1)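 Human tumour lines (HL-60 leukemia, Hep3B liver, H460 lung, A498 renal, COLO205 colon, 2774 and SK-OV-3 ovarian) and normal Detroit 551 skin fibroblasts were exposed to a range of concentrations for 48 h. IC50 is the concentration giving 50% proliferation inhibition, as the mean of three independent determinations.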

[2] = Cytotoxicity against human Hep3B cells incubated for 48 hrs by MTT assay; format: functional, cell-based, Hep 3B2; method in brief: as §1
COLO 205 [3] = assay: Cytotoxicity against human COLO205 cells incubated for 48 hrs by MTT assay; format: functional, cell-based; settings: COLO 205, 48 h; method in brief: as §1
HL-60 [4] = assay: Cytotoxicity against human HL60 cells incubated for 48 hrs by MTT assay; format: functional, cell-based; settings: HL-60, 48 h; method in brief: as §1
[5] = Cytotoxicity against human 2774 cells incubated for 48 hrs by MTT assay; format: functional, cell-based; method in brief: as §1
SK-OV-3 = assay: Cytotoxicity against human SKOV3 cells incubated for 48 hrs by MTT assay; format: functional, cell-based; settings: SK-OV-3, 48 h; method in brief: as §1
Detroit 551 = assay: Cytotoxicity against human Detroit 551 cells incubated for 48 hrs by MTT assay; format: cell-based; settings: Detroit 551, 48 h; method in brief: as §1
HL-60 [6] = assay: Cytotoxicity against human HL60 cells; format: functional, cell-based
COLO 205 [7] = assay: Cytotoxicity against human COLO205 cells; format: functional, cell-based
MCF7 = assay: Cytotoxicity against human MCF7 cells; format: functional, cell-based
HL-60 [8] = assay: Induction of cell morphology changes in human HL60 cells assessed as induction of nuclear shrinkage at 5 uM incubated for 24 hrs by a phase-contrast microscopy; format: functional, cell-based
Method in brief: (§2)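 HL-60 cells were treated at 1, 5 and 10 μM for 24 h and 48 h and examined microscopically for nuclear shrinkage and apoptotic bodies.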

HL-60 [9] = assay: Induction of apoptosis in human HL60 cells assessed as induction of AIF protein release into cytosol at 5 uM incubated for 24 hrs and 48 hrs by Western blotting method; format: functional, cell-based
HL-60 [10] = assay: Induction of cell cycle arrest in human HL60 cells assessed as accumulation at G0/G1 phase at 1 uM incubated for 48 hrs by propidium iodide staining based flow cytometry (reference value: 39.51%); format: functional
HL-60 [11] = assay: Induction of cell cycle arrest in human HL60 cells assessed as accumulation at subG1 phase incubated for 48 hrs by propidium iodide staining based flow cytometry; format: functional
HL-60 [12] = assay: Increase in DR4 protein expression in human HL60 cells at 5 uM incubated for 24 hrs and 48 hrs by Western blotting method; format: functional, cell-based
Method in brief: (§3)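 HL-60 cells were exposed to 5 μM for 24 and 48 h. Lysates were immunoblotted for Fas, DR4, DR5, FasL, TRAIL, Bax, Bcl-2, caspase-9, caspase-3 and PARP (cleavage), with β-actin as loading control.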

HL-60 [13] = assay: Induction of cell cycle arrest in human HL60 cells assessed as accumulation at subG1 phase at 5 uM incubated for 48 hrs by propidium iodide staining based flow cytometry (reference value: 2.5%); format: functional
HL-60 [14] = assay: Induction of cell cycle arrest in human HL60 cells assessed as accumulation at G2/M phase at 10 uM incubated for 48 hrs by propidium iodide staining based flow cytometry (reference value: 16.77%); format: functional
HL-60 [15] = assay: Induction of cell cycle arrest in human HL60 cells assessed as accumulation at G0/G1 phase at 10 uM incubated for 48 hrs by propidium iodide staining based flow cytometry (reference value: 39.51%); format: functional
HL-60 [16] = assay: Induction of apoptosis in human HL60 cells assessed as induction of cytochrome-c protein release into cytosol at 5 uM incubated for 24 hrs and 48 hrs by Western blotting method; format: functional, cell-based
HL-60 [17] = assay: Induction of apoptosis in human HL60 cells assessed as late apoptotic cells level at 5 uM incubated for 48 hrs by annexin V/propidium iodide staining based flow cytometry (reference value: 0.4%); format: functional
HL-60 [18] = assay: Induction of apoptosis in human HL60 cells assessed as late apoptotic cells level at 5 uM incubated for 24 hrs by annexin V/propidium iodide staining based flow cytometry (reference value: 0.4%); format: functional
HL-60 [19] = assay: Induction of cell cycle arrest in human HL60 cells assessed as accumulation at G2/M phase at 5 uM incubated for 48 hrs by propidium iodide staining based flow cytometry (reference value: 16.77%); format: functional
HL-60 [20] = assay: Induction of cell cycle arrest in human HL60 cells assessed as accumulation at subG1 phase at 10 uM incubated for 48 hrs by propidium iodide staining based flow cytometry (reference value: 2.5%); format: functional
HL-60 [21] = assay: Induction of cell cycle arrest in human HL60 cells assessed as accumulation at S phase at 5 uM incubated for 48 hrs by propidium iodide staining based flow cytometry (reference value: 43.72%); format: functional
HL-60 [22] = assay: Induction of apoptosis in human HL60 cells assessed as induction of endonuclease-G protein release into cytosol at 5 uM incubated for 24 hrs and 48 hrs by Western blotting method; format: functional, cell-based
HL-60 [23] = assay: Induction of cell cycle arrest in human HL60 cells assessed as accumulation at G0/G1 phase at 5 uM incubated for 48 hrs by propidium iodide staining based flow cytometry (reference value: 39.51%); format: functional
HL-60 [24] = assay: Induction of apoptosis in human HL60 cells assessed as increase in Bax protein level at 5 uM incubated for 24 hrs and 48 hrs by Western blotting method; format: functional, cell-based; method in brief: as §3
HL-60 [25] = assay: Induction of apoptosis in human HL60 cells assessed as upregulation of caspase-9 protein expression at 5 uM incubated for 24 hrs and 48 hrs by Western blotting method; format: functional, cell-based; method in brief: as §3
HL-60 [26] = assay: Induction of cell cycle arrest in human HL60 cells assessed as accumulation at subG1 phase at 1 uM incubated for 48 hrs by propidium iodide staining based flow cytometry (reference value: 2.5%); format: functional
HL-60 [27] = assay: Induction of apoptosis in human HL60 cells assessed as early apoptotic cells level at 5 uM incubated for 24 hrs by annexin V/propidium iodide staining based flow cytometry (reference value: 0%); format: functional
HL-60 [28] = assay: Induction of cell morphology changes in human HL60 cells assessed as induction of appearance apoptotic bodies at 5 uM incubated for 24 hrs by a phase-contrast microscopy; format: functional, cell-based; method in brief: as §2
HL-60 [29] = assay: Induction of cell cycle arrest in human HL60 cells assessed as accumulation at S phase at 1 uM incubated for 48 hrs by propidium iodide staining based flow cytometry (reference value: 43.72%); format: functional
HL-60 [30] = assay: Induction of apoptosis in human HL60 cells assessed as induction of Apaf-1 protein release into cytosol at 5 uM incubated for 24 hrs and 48 hrs by Western blotting method; format: functional, cell-based
HL-60 [31] = assay: Induction of apoptosis in human HL60 cells assessed as induction of PARP cleavage at 5 uM incubated for 24 hrs and 48 hrs by Western blotting method; format: functional, cell-based; method in brief: as §3
HL-60 [32] = assay: Increase in Fas protein expression in human HL60 cells at 5 uM incubated for 24 hrs and 48 hrs by Western blotting method; format: functional, cell-based; method in brief: as §3
HL-60 [33] = assay: Increase in DR5 protein expression in human HL60 cells at 5 uM incubated for 24 hrs and 48 hrs by Western blotting method; format: functional, cell-based; method in brief: as §3
HL-60 [34] = assay: Increase in TRAIL protein expression in human HL60 cells at 5 uM incubated for 24 hrs and 48 hrs by Western blotting method; format: functional, cell-based; method in brief: as §3
HL-60 [35] = assay: Increase in FasL protein expression in human HL60 cells at 5 uM incubated for 24 hrs and 48 hrs by Western blotting method; format: functional, cell-based; method in brief: as §3
HL-60 [36] = assay: Induction of apoptosis in human HL60 cells assessed as upregulation of caspase-3 protein expression at 5 uM incubated for 24 hrs and 48 hrs by Western blotting method; format: functional, cell-based; method in brief: as §3
HL-60 [37] = assay: Induction of cell cycle arrest in human HL60 cells assessed as accumulation at S phase at 10 uM incubated for 48 hrs by propidium iodide staining based flow cytometry (reference value: 43.72%); format: functional
HL-60 [38] = assay: Induction of apoptosis in human HL60 cells assessed as early apoptotic cells level at 5 uM incubated for 48 hrs by annexin V/propidium iodide staining based flow cytometry (reference value: 0%); format: functional
HL-60 [39] = assay: Induction of apoptosis in human HL60 cells assessed as reduction in Bcl-2 protein level at 5 uM incubated for 24 hrs and 48 hrs by Western blotting method; format: functional, cell-based; method in brief: as §3
HL-60 [40] = assay: Induction of cell cycle arrest in human HL60 cells assessed as accumulation at G2/M phase at 1 uM incubated for 48 hrs by propidium iodide staining based flow cytometry (reference value: 16.77%); format: functional

## O=C(O)c1cc2c3ccccc3n(Cc3ccccc3)c2cn1
A498
  IC50: 9.2 µM
[1]
  IC50: 18.5 µM
[2]
  IC50: 4.4 µM
COLO 205 [3]
  IC50: 31 µM
HL-60 [4]
  IC50: 5 µM

## CCOC(=O)c1cc2c3ccccc3n(Cc3ccc(Cl)cc3)c2cn1
[5]
  IC50: 16.4 µM
SK-OV-3
  IC50: 2.9 µM
A498
  IC50: > 100 µM
Detroit 551
  IC50: > 100 µM
[1]
  IC50: > 100 µM
[2]
  IC50: > 100 µM
COLO 205 [3]
  IC50: > 100 µM
HL-60 [4]
  IC50: > 100 µM

## CCOC(=O)c1cc2c3ccccc3n(Cc3ccccn3)c2cn1
A498
  IC50: 46.3 µM
Detroit 551
  IC50: > 100 µM
[1]
  IC50: > 100 µM
[2]
  IC50: > 100 µM
COLO 205 [3]
  IC50: 38.7 µM
HL-60 [4]
  IC50: > 100 µM

## COc1cc(Cn2c3ccc(C(C)=O)cc3c3cccnc32)cc(OC)c1OC
HL-60 [6]
  IC50: 0.03 µM
COLO 205 [7]
  IC50: 0.52 µM

## CCOC(=O)c1cc2c3ccccc3n(Cc3cccnc3)c2cn1
[5]
  IC50: > 100 µM
SK-OV-3
  IC50: > 100 µM
A498
  IC50: > 100 µM
Detroit 551
  IC50: > 100 µM
[1]
  IC50: > 100 µM
[2]
  IC50: > 100 µM
COLO 205 [3]
  IC50: > 100 µM
HL-60 [4]
  IC50: > 100 µM

## O=C(O)C1Cc2c([nH]c3ccccc23)CN1 (stereo unspecified)
A498
  IC50: > 50 µM
[1]
  IC50: > 50 µM
COLO 205 [3]
  IC50: > 50 µM

## O=C(O)c1cc2c3ccccc3nc-2c[nH]1
[5]
  IC50: > 100 µM
SK-OV-3
  IC50: > 100 µM
A498
  IC50: > 100 µM
Detroit 551
  IC50: > 100 µM
[1]
  IC50: 70.5 µM
[2]
  IC50: 75 µM
COLO 205 [3]
  IC50: 49.6 µM
HL-60 [4]
  IC50: 75 µM

## OCc1ccc2c(c1)c1ccccc1n2Cc1ccc(Cl)nc1
MCF7
  IC50: 20 µM

## CCOC(=O)c1cc2c3ccccc3n(Cc3cccc(OC)c3)c2cn1
[5]
  IC50: > 100 µM
SK-OV-3
  IC50: > 100 µM
A498
  IC50: 21.6 µM
COLO 205 [3]
  IC50: 26.7 µM

## COc1ccccc1Cn1c2ccccc2c2cc(C(=O)O)ncc21
HL-60 [8]
  Activity: Active
[5]
  IC50: 12.6 µM
HL-60 [9]
  Activity: Active
HL-60 [10]
  Activity: 34.67%
SK-OV-3
  IC50: 21.4 µM
HL-60 [11]
  Activity: Dose-dependent effect
HL-60 [12]
  Activity: inactive
HL-60 [13]
  Activity: 14.55%
HL-60 [14]
  Activity: 4.98%
HL-60 [15]
  Activity: 55.62%
HL-60 [16]
  Activity: Active
HL-60 [17]
  Activity: 38.6%
A498
  IC50: 7.5 µM
HL-60 [18]
  Activity: 27.9%
HL-60 [19]
  Activity: 12.42%
HL-60 [20]
  Activity: 17.79%
HL-60 [21]
  Activity: 50.19%
HL-60 [22]
  Activity: Active
HL-60 [23]
  Activity: 37.39%
HL-60 [24]
  Activity: Active
HL-60 [25]
  Activity: Active
HL-60 [26]
  Activity: 9.83%
Detroit 551
  IC50: > 100 µM
HL-60 [27]
  Activity: 37.9%
HL-60 [28]
  Activity: Active
HL-60 [29]
  Activity: 49.22%
HL-60 [30]
  Activity: Active
[1]
  IC50: 8 µM
HL-60 [31]
  Activity: Active
HL-60 [32]
  Activity: inactive
HL-60 [33]
  Activity: inactive
[2]
  IC50: 6.7 µM
HL-60 [34]
  Activity: inactive
HL-60 [35]
  Activity: inactive
HL-60 [36]
  Activity: Active
HL-60 [37]
  Activity: 39.4%
HL-60 [38]
  Activity: 46.6%
COLO 205 [3]
  IC50: 32.5 µM
HL-60 [39]
  Activity: Active
HL-60 [40]
  Activity: 16.11%
HL-60 [4]
  IC50: 4 µM
